ChEMBL document CHEMBL1140564, “Macrocyclic ureas as potent and selective Chk1 inhibitors: an improved synthesis, kinome profiling, structure-activity relationships, and preliminary pharmacokinetics” (Bioorg Med Chem Lett, 2007)
Calls of active or inactive are those of the source. The rule behind the calls is not given here.

Tests used:
[1] = biological target: T1, Serine/threonine-protein kinase Chk1 (Homo sapiens, UniProt O14757); assay: Inhibition of Chk1
T1 sequence (O14757 whole entry): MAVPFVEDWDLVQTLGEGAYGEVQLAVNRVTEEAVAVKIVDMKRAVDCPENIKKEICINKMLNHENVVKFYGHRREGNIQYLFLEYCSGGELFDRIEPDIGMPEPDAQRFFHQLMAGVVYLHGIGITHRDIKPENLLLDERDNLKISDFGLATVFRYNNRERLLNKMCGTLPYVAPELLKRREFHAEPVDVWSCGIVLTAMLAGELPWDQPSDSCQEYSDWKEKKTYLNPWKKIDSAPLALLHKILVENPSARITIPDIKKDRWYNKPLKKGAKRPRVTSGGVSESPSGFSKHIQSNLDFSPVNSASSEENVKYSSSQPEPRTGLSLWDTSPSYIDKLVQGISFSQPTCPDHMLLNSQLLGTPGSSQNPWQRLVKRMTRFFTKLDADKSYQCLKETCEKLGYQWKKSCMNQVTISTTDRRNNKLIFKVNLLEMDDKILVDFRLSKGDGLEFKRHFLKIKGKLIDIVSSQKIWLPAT

HeLa = assay: Cytotoxicity against HeLa cells by MTS assay; format: functional, cell-based; conditions: Homo sapiens
NCI-H1299 = assay: Inhibition of doxorubicin-induced cell cycle arrest in H1299 cells at G2/M phase by FACS assay; format: functional, cell-based; conditions: Homo sapiens
Method in brief: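 H1299 cells treated with 500 nM doxorubicin to induce G2/M arrest, with or without inhibitor at various concentrations, up to 10 μM. Cells stained with propidium iodide and DNA content analysed by FACS. EC50 for abrogation of the Dox-induced G2/M checkpoint.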

[2] = Cell cycle arrest in H1299 cells by accumulation at G2/M phase by FACS assay; format: functional, cell-based; conditions: Homo sapiens, NCI-H1299
[3] = biological target: Serine/threonine-protein kinase DCLK2 (Homo sapiens, UniProt Q8N568); assay: Inhibition of DCAMKL2
[4] = Inhibition of JNK1a1; set-up: species or system Homo sapiens
[5] = Inhibition of JNK2a2; set-up: species or system Homo sapiens
[6] = biological target: Mitogen-activated protein kinase kinase kinase 9 (Homo sapiens, UniProt P80192); assay: Inhibition of MLK1
SRSF protein kinase 3 = SRSF protein kinase 3 (Homo sapiens, UniProt Q9UPE1); assay: Inhibition of MSSK1
SRSF protein kinase 3, sequence (Q9UPE1 whole entry): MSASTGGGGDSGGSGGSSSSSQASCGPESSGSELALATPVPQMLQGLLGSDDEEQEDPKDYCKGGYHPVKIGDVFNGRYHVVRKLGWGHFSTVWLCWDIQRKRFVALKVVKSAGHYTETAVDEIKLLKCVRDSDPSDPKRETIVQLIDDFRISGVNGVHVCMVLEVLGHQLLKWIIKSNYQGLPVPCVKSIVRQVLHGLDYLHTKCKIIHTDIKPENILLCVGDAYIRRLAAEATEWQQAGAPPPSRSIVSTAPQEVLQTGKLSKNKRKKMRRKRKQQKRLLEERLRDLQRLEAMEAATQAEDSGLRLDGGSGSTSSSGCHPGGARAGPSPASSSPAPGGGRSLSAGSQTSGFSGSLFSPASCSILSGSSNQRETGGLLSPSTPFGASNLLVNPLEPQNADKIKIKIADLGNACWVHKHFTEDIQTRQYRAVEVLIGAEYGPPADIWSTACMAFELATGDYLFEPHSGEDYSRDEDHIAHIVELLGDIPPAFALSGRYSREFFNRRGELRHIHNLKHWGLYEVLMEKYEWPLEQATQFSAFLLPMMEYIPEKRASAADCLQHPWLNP

[7] = biological target: Muscle, skeletal receptor tyrosine-protein kinase (Homo sapiens, UniProt O15146); assay: Inhibition of MUSK
Muscle, skeletal receptor tyrosine-protein kinase, sequence (O15146 whole entry): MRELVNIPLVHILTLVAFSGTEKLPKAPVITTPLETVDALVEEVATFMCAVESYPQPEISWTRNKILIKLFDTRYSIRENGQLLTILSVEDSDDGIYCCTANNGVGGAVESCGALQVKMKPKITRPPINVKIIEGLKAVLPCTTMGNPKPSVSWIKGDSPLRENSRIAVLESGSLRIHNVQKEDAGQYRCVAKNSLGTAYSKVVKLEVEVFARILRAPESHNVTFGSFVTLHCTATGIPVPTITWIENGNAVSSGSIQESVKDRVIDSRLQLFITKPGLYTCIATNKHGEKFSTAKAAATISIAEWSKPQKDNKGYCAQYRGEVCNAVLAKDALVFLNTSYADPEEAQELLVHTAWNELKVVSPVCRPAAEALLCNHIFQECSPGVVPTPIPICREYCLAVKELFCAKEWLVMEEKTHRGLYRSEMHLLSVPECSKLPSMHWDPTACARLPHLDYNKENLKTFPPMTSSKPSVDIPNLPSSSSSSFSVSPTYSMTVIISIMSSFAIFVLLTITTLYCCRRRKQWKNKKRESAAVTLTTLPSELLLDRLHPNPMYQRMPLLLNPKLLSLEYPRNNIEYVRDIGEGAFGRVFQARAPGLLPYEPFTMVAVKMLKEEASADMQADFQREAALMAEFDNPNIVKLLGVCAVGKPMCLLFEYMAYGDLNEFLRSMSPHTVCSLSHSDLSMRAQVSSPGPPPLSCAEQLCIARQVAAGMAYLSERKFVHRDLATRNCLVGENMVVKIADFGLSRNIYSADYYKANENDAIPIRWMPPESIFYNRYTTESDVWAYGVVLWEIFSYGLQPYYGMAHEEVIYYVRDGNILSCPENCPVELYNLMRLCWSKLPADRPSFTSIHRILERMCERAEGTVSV

[8] = biological target: Serine/threonine-protein kinase Nek11 (Homo sapiens, UniProt Q8NG66); assay: Inhibition of NEK11
Serine/threonine-protein kinase Nek11, sequence (Q8NG66 whole entry): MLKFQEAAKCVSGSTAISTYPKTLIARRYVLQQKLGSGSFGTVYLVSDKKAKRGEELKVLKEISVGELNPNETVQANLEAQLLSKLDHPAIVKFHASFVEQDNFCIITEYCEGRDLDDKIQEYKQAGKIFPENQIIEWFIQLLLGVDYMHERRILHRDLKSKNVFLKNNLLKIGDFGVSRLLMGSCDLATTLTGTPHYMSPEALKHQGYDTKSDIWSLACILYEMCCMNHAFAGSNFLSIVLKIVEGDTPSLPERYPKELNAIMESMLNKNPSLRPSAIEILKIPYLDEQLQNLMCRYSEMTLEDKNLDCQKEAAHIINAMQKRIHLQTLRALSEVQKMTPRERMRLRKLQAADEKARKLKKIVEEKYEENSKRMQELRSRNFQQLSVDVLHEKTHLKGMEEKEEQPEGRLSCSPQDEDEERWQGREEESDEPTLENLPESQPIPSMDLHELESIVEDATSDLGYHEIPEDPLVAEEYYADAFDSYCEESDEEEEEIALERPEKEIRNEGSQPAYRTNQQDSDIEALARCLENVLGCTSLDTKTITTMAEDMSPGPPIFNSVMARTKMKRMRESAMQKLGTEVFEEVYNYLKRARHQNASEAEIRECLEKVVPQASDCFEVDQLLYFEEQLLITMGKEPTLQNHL

[9] = biological target: Serine/threonine-protein kinase Nek3 (Homo sapiens, UniProt P51956); assay: Inhibition of NEK3
[10] = Inhibition of PHK lambda 2; set-up: species or system Homo sapiens
[11] = Inhibition of PKA; set-up: species or system Homo sapiens
[12] = Inhibition of PKG1A; set-up: species or system Homo sapiens
[13] = Inhibition of PKG1B; set-up: species or system Homo sapiens
[14] = biological target: Serine/threonine-protein kinase 31 (Homo sapiens, UniProt Q9BXU1); assay: Inhibition of STK31
[15] = biological target: Serine/threonine-protein kinase 33 (Homo sapiens, UniProt Q9BYT3); assay: Inhibition of STK33
TAK1/TAB1 = TAK1/TAB1 (Homo sapiens, UniProt O43318); assay: Inhibition of TAK1-TAB1
[16] = biological target: Serine/threonine-protein kinase TBK1 (Homo sapiens, UniProt Q9UHD2); assay: Inhibition of TBK1
Serine/threonine-protein kinase TBK1, sequence (Q9UHD2 whole entry): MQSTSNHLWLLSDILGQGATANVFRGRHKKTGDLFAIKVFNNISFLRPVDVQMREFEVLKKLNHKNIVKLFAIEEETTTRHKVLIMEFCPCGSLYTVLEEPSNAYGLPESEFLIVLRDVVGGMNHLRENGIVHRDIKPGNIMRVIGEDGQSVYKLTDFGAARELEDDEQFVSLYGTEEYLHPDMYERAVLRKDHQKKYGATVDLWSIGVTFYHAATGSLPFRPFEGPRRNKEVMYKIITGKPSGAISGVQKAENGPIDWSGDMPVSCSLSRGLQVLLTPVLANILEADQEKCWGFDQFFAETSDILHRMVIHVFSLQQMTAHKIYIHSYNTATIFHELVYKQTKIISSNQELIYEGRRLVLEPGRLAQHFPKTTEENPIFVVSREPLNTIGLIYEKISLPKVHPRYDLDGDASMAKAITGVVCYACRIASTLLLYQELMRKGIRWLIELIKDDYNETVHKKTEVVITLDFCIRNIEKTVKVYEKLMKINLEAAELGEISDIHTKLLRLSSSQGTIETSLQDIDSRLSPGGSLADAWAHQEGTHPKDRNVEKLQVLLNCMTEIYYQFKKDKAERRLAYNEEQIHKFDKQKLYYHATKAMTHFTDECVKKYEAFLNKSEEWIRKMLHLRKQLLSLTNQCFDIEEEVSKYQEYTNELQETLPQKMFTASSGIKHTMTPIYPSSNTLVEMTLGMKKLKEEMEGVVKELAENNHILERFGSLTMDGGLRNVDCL

[17] = biological target: Serine/threonine-protein kinase WNK2 (Homo sapiens, UniProt Q9Y3S1); assay: Inhibition of WNK2
[18] = Inhibition of CMET; set-up: species or system Homo sapiens
[19] = Inhibition of AUR1; set-up: species or system Homo sapiens
[20] = biological target: Ribosomal protein S6 kinase alpha-4 (Homo sapiens, UniProt O75676); assay: Inhibition of MSK2
[21] = biological target: 5'-AMP-activated protein kinase subunit beta-1 (Homo sapiens, UniProt Q9Y478); assay: Inhibition of AMPK
5'-AMP-activated protein kinase subunit beta-1, sequence (Q9Y478 whole entry): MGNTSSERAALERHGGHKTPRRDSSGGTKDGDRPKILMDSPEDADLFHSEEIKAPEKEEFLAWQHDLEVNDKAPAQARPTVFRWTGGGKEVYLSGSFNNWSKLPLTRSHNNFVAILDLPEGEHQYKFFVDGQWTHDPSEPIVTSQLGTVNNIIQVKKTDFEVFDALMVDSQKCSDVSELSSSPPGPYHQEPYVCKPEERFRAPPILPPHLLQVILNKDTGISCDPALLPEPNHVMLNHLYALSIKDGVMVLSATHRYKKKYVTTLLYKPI

[22] = Inhibition of AUR2; set-up: species or system Homo sapiens
[23] = biological target: Serine/threonine-protein kinase Sgk1 (Homo sapiens, UniProt O00141); assay: Inhibition of SGK
[24] = biological target: NUAK family SNF1-like kinase 1 (Homo sapiens, UniProt O60285); assay: Inhibition of ARK5
NUAK family SNF1-like kinase 1, sequence (O60285 whole entry): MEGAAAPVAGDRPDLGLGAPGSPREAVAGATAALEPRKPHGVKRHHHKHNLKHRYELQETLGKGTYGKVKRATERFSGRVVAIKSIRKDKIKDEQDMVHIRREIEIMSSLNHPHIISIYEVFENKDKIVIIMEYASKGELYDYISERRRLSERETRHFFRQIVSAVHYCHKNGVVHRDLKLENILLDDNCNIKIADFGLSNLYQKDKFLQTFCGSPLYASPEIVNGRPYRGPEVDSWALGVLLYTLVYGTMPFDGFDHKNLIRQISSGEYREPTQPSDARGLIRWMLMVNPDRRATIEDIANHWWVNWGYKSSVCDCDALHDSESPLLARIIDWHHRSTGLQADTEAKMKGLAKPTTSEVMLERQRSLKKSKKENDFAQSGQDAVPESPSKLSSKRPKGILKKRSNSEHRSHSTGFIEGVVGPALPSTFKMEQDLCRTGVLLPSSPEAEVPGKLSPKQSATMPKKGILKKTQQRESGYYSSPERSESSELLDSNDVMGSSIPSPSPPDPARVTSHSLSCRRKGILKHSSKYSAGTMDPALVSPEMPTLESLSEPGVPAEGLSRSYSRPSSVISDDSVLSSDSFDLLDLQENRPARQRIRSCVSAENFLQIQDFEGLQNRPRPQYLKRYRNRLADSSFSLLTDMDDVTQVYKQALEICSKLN

[25] = biological target: Cyclin-dependent kinase 6 (Homo sapiens, UniProt Q00534); assay: Inhibition of CDK6
[26] = biological target: Cyclin-dependent kinase 7 (Homo sapiens, UniProt P50613); assay: Inhibition of CDK7
Cyclin-dependent kinase 7, sequence (P50613 whole entry): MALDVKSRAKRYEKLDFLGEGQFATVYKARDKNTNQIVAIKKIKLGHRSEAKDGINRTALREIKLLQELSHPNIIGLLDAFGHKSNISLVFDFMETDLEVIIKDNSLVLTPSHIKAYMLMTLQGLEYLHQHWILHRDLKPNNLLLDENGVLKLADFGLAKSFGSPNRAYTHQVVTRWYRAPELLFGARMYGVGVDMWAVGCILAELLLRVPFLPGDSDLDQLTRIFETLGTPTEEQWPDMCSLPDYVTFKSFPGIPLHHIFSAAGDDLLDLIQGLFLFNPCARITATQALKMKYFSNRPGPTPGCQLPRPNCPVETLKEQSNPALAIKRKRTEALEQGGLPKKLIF

[27] = biological target: Cyclin-dependent kinase 9 (Homo sapiens, UniProt P50750); assay: Inhibition of CDK9
Cyclin-dependent kinase 9, sequence (P50750 whole entry): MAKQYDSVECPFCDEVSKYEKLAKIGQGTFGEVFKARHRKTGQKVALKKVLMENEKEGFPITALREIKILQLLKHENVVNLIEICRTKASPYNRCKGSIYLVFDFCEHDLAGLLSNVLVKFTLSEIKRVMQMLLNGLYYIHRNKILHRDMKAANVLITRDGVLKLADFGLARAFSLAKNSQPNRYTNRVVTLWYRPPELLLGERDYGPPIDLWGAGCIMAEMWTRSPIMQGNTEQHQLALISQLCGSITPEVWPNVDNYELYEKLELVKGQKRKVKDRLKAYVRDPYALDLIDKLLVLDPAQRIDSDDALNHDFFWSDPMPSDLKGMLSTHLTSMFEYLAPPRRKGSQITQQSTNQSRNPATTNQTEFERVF

[28] = biological target: Calcium/calmodulin-dependent protein kinase type IV (Homo sapiens, UniProt Q16566); assay: Inhibition of CAMK4
Calcium/calmodulin-dependent protein kinase type IV, sequence (Q16566 whole entry): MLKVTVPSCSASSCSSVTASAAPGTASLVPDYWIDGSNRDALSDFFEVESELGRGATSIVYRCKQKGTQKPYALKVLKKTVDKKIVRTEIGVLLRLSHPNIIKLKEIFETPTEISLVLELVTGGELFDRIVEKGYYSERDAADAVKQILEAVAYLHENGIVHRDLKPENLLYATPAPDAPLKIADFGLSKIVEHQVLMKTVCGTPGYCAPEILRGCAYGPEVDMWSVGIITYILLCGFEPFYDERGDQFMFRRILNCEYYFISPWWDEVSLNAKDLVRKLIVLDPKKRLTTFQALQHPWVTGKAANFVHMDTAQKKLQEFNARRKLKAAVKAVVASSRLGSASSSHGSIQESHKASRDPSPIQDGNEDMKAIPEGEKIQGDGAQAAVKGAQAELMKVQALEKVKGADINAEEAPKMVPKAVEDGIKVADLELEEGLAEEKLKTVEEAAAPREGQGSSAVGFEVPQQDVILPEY

[29] = AUC in mouse plasma at 10 mg/kg; format: ADME, organism-based; set-up: dose 10 mg/kg
Method in brief: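 CD-1 mice received a single intraperitoneal dose of 10 mg/kg. Plasma drug levels were followed over time, and exposure was expressed as AUC in µmol h/L.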

N#Cc1ncc2nc1OC/C=C\COc1cc(N)c(Cl)cc1NC(=O)N2
IC50 [1]: 0.3 nM
EC50 (HeLa): > 59300 nM
EC50 (NCI-H1299): < 30 nM
EC50 [2]: > 10000 nM

N#Cc1ncc2nc1OC/C=C\COc1cc(OCCCO)c(Cl)cc1NC(=O)N2
IC50 [1]: 2 nM
EC50 (HeLa): > 59300 nM
Activity (NCI-H1299): inactive
Activity [2]: inactive

N#Cc1ncc2nc1OC/C=C\COc1cc(NC(=O)c3ccncc3)c(Cl)cc1NC(=O)N2
IC50 [1]: 6 nM
EC50 (HeLa): > 59300 nM
EC50 (NCI-H1299): > 10000 nM
EC50 [2]: > 10000 nM

N#Cc1ncc2nc1OCCCCOc1cc(NCc3cncs3)c(Cl)cc1NC(=O)N2
Ki [3]: > 9570 nM
Ki [4]: > 3060 nM
Ki [5]: > 4120 nM
Ki [6]: > 1670 nM
Ki (SRSF protein kinase 3): > 1740 nM
Ki [7]: > 1650 nM
Ki [8]: > 1550 nM
Ki [9]: > 1670 nM
Ki [10]: > 4900 nM
Ki [11]: > 7500 nM
Ki [12]: > 1780 nM
Ki [13]: > 1680 nM
Ki [14]: > 1440 nM
Ki [15]: > 1640 nM
Ki (TAK1/TAB1): > 1610 nM
Ki [16]: > 1520 nM
Ki [17]: > 1520 nM
Ki [18]: > 2860 nM
EC50 (HeLa): 59300 nM
Activity (NCI-H1299): inactive
Activity [2]: inactive
Ki [19]: 2020 nM
Ki [20]: 949 nM
Ki [21]: 1540 nM
Ki [22]: 1910 nM
Ki [23]: 8180 nM
Ki [24]: > 1500 nM
Ki [25]: > 1550 nM
Ki [26]: > 1520 nM
Ki [27]: > 1640 nM
Ki [28]: > 8570 nM

CCN(CC)c1cc2c(cc1Cl)NC(=O)Nc1cnc(C#N)c(n1)OCCCCO2
IC50 [1]: 23 nM
EC50 (HeLa): > 59300 nM
EC50 (NCI-H1299): > 10000 nM
EC50 [2]: > 10000 nM

N#Cc1ncc2nc1OCCCCOc1cc(OCCCN3CCOCC3)c(Cl)cc1NC(=O)N2
IC50 [1]: 1 nM
EC50 (HeLa): 5000 nM
EC50 (NCI-H1299): > 10000 nM
EC50 [2]: > 10000 nM

C[C@H](N)C(=O)Nc1cc2c(cc1Cl)NC(=O)Nc1cnc(C#N)c(n1)OC/C=C\CO2
IC50 [1]: 3 nM
EC50 (HeLa): > 59300 nM
EC50 (NCI-H1299): 90 nM
EC50 [2]: > 10000 nM

N#Cc1ncc2nc1OC/C=C\COc1cc(OCCCN3CCOCC3)c(Cl)cc1NC(=O)N2
IC50 [1]: 0.3 nM
EC50 (HeLa): 1900 nM
EC50 (NCI-H1299): > 10000 nM
EC50 [2]: > 10000 nM

N#Cc1ncc2nc1OC/C=C\COc1cc(NC(=O)c3ccnc(Cl)c3)c(Cl)cc1NC(=O)N2
IC50 [1]: 6 nM
EC50 (HeLa): 5400 nM
EC50 (NCI-H1299): > 10000 nM
EC50 [2]: > 10000 nM

N#Cc1ncc2nc1OCCCCOc1ccc(Cl)cc1NC(=O)N2
AUC [29]: 3.8 µM·h
EC50 (HeLa): 57600 nM
EC50 (NCI-H1299): 1300 nM
EC50 [2]: > 10000 nM

CN(C)c1cc2c(cc1Cl)NC(=O)Nc1cnc(C#N)c(n1)OCCCCO2
IC50 [1]: 2 nM
EC50 (HeLa): 54500 nM
EC50 (NCI-H1299): 540 nM
EC50 [2]: > 10000 nM

N#Cc1ncc2nc1OC/C=C\COc1cc(NCCO)c(Cl)cc1NC(=O)N2
IC50 [1]: 2 nM
EC50 (HeLa): > 59300 nM
EC50 (NCI-H1299): 1300 nM
EC50 [2]: > 10000 nM

CN(C)c1cc2c(cc1Cl)NC(=O)Nc1cnc(C#N)c(n1)OC/C=C\CO2
IC50 [1]: 2 nM
EC50 (HeLa): 18700 nM
EC50 (NCI-H1299): 1700 nM
EC50 [2]: > 10000 nM

N#Cc1ncc2nc1OC/C=C\COc1cc(O)c(Cl)cc1NC(=O)N2
IC50 [1]: 0.3 nM
EC50 (HeLa): 45700 nM
EC50 (NCI-H1299): 700 nM
EC50 [2]: > 10000 nM

N#Cc1ncc2nc1OCCCCOc1cc(NC(=O)c3ccncc3)c(Cl)cc1NC(=O)N2
IC50 [1]: 4 nM
EC50 (HeLa): 24300 nM
Activity (NCI-H1299): inactive
Activity [2]: inactive

N#Cc1ncc2nc1OCCCCOc1cc(OCCCO)c(Cl)cc1NC(=O)N2
IC50 [1]: 1 nM
EC50 (HeLa): > 59300 nM
EC50 (NCI-H1299): 2500 nM
EC50 [2]: > 10000 nM

N#Cc1ncc2nc1OCCCCOc1cc(OC(=O)N3CCC(N4CCCCC4)CC3)c(Cl)cc1NC(=O)N2
IC50 [1]: 1 nM
EC50 (HeLa): 2800 nM
EC50 (NCI-H1299): > 10000 nM
EC50 [2]: > 10000 nM

N#Cc1ncc2nc1OCCCCCOc1ccc(Cl)cc1NC(=O)N2
AUC [29]: 1.5 µM·h
